Results as given in PubChem BioAssay.
The source made the active and inactive calls.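 The calls were made as follows, unless noted: active = inhibition above 20% together with a positive visual image hit; inconclusive = visual image hit but inhibition not above 20%; inactive = no visual image hit.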

Experiments:
[1] = inhibitors of TNFa-induced NFkB p65 translocation, primary screen, imaging, HUVEC, MLSMR starter and 10KST1 sets (AID 438); settings: HUVEC TNFa-induced p65 nuclear translocation; cell count: measured here: nuclei count (cytotoxicity indicator), at 2.08 µM; inhibition: at 2 µM, stronger effect = higher value, 0% TNFa-plus-vehicle, 100% no-TNFa wells;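 also: compound added about 3h40 before a 20 min TNFalpha stimulation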;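 as to inhibition: signal is the nuclear over cytoplasmic p65 intensity ratio per well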
[2] = reduction of polyQ htt aggregates in cells – imaging, exon1htt(103Q)mCFP cells, high-content imaging, primary screen (AID 483;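 active = visual image review flags a hit and inhibition of aggregation exceeds 20%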;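 also: compound exposure lasted 3 days before fixation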;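 as to nuclei count: percent of the per-plate median nuclei count of sample wells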); settings: exon1htt(103Q)mCFP cell line, aggregate imaging, at 2 µM; inhibition of aggregation: stronger effect = higher value; nuclei count: measured here: cell count, toxicity
[3] = endothelial E-selectin expression blockers – imaging, HUVEC, immunofluorescence, MLSMR starter and 10KST1 sets, primary screen (AID 487;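 active = visually confirmed hit in the image check and inhibition above 20%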;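 as to inhibition: signal is fraction of cell area covered by stained E-selectin grains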;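 as to nuclei count: 100% = median nuclei count of all wells on the same plate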); settings: HUVEC TNFalpha-induced E-selectin immunofluorescence imaging, at 2 µM; inhibition: stronger effect = higher value; nuclei count: measured here: cell number, toxicity
[4] = biological target: Voltage-gated potassium channel subunit beta-2 (Rattus norvegicus) (UniProt P62483); assay: inhibitors of rat Kvbeta2 reductase activity – biochemical, NADPH fluorescence, primary screen (AID 622;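 active = fluorescence slope higher than the sample average by over 3 SD, cut at about -0.22 in these data, passing the limit was not always enough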;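 also: slope of raw intensity against log time taken from 70 to 1610 s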); settings: recombinant KvBeta, 4-cyanobenzaldehyde reduction, at 10 µM, stronger effect = higher value
Sequence of Voltage-gated potassium channel subunit beta-2 (Rattus norvegicus) (P62483 whole entry, looked up): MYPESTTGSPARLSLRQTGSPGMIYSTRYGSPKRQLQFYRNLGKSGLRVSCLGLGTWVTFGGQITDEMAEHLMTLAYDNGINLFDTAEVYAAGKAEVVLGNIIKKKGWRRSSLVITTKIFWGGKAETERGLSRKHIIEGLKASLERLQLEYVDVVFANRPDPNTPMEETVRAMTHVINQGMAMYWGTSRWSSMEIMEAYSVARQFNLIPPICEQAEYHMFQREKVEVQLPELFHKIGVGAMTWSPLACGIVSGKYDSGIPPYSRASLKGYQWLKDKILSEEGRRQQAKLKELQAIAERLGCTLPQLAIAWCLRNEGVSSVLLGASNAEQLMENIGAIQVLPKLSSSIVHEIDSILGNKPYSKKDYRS

[5] = biological target: Voltage-gated potassium channel subunit beta-2 (Rattus norvegicus) (UniProt P62483); assay: enhancers of rat Kvbeta2 NADPH turnover – biochemical, NADPH fluorescence, primary screen (AID 623;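 active = NADPH fluorescence slope more negative than the mean of all samples by about 3 SD, 99.7% confidence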;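 also: fluorescence intensity change per second fitted from 20 to 320 s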); settings: Recombinant KvBeta, NADPH fluorescence decrease slope, 10 min; at 10 µM; stronger effect = lower value
[6] = biological target: Muscarinic acetylcholine receptor M4 (Homo sapiens) (UniProt P08173); assay: M4-linked GIRK flux change, two-sided – cell-based, HEK293 M4/GIRK, thallium flux, BTC-AM, M4 allosteric agonist project, primary screen (AID 625;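 active = fluorescence slope after compound addition differing from the mean of all tested samples at 99.7% confidence, mostly higher but some lower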;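 also: thallium influx through GIRK channels coupled to M4 in HEK293 cells with BTC-AM dye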); settings: at 10 µM, actives lie on both sides
Sequence of Muscarinic acetylcholine receptor M4 (Homo sapiens) (P08173 whole entry, looked up): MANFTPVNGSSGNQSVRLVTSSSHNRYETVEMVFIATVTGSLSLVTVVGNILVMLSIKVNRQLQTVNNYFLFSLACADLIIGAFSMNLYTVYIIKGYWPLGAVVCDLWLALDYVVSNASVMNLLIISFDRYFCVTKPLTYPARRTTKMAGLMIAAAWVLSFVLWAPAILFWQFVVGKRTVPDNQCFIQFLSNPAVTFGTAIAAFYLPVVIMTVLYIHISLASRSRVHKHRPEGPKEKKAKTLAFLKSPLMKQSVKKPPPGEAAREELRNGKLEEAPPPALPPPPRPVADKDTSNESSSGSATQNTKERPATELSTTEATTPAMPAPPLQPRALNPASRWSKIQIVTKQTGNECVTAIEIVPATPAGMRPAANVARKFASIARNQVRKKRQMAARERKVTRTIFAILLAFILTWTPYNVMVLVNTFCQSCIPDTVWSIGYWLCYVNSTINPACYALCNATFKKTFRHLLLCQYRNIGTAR
Outline: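 assay system = HEK293 cells with M4 receptor and GIRK channels | medium = pH 7.3 thallium assay buffer | doses = 10 µM final, single point | timing = cells overnight at 37 °C, BTC-AM loading 1 h, reads 2 min total | signal = BTC-AM fluorescence, 1 Hz kinetic reads | read-out = post-addition slope, 15–24 s, of baseline-normalized fluorescence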

[7] = blockers of RIG-like receptor reporter activation – cell-based, Sendai virus stimulus, luciferase, 10K MLSCN set, TLR/RLR signaling modifier project, primary screen (AID 602276;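 active = inhibition at or above 50% at 10 µM; inactive = inhibition below 50%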;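 also: firefly luciferase from ISG56 promoter only with Renilla not read in this screen; 0% = Sendai virus plus DMSO and 100% = medium plus DMSO without virus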); settings: HEK293 RL24 IRF3 luciferase reporter, at 10 µM, stronger effect = higher value
[8] = TLR3 IRF3 reporter activation blockers – cell-based, poly I:C stimulus, luciferase, 10K MLSCN set, primary screen (AID 602277;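 active = inhibition of the reporter signal at or above 50%; inactive = inhibition below 50%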); settings: HEK293-TLR3 RL24 IRF3 luciferase reporter, at 10 µM, stronger effect = higher value

Row | SMILES | cell count [1] | inhibition [1] | inhibition of aggregation [2] | nuclei count [2] [%] | inhibition [3] | nuclei count [3] [%] | fluorescence slope [4] | NADPH fluorescence slope [5] | fluorescence slope [6] | inhibition [7] | inhibition [8]
1 | CCOC(=O)CSc1cn2c(n1)CCC2 | 547 | -10.9% (inactive) | 14.3% (inactive) | 66.8 | -25.8% (inactive) | 89.1 | -0.595 (inactive) | 1.5e-05 (inactive) | 0.00761 (inactive) | -11.5% (inactive) | -11.4% (inactive)
2 | CCCN(CCC)S(=O)(=O)c1ccc(C(=O)Nc2nnc(-c3cccc(OC)c3)o2)cc1 | 345 | 1.4% (inactive) | 13.6% (inactive) | 92.5 | 38.1% (inactive) | 107 | -0.5 (inactive) | -0.000148 (inactive) | 0.0064 (inactive) | 27.3% (inactive) | 23.2% (inactive)
3 | CN1CCN(CCCNC(=O)C2CC(=O)N(C3CCCCC3)C2)CC1 (stereo not drawn) | 259 | -1.7% (inactive) | 2.4% (inactive) | 98 | 15.5% (inactive) | 89.4 | -0.548 (inactive) | -4.3e-05 (inactive) | 0.00645 (inactive) | 14.4% (inactive) | 13.7% (inactive)
4 | COc1cc(C(=O)N2CCCC(c3nc(-c4cccs4)no3)C2)cc(OC)c1OC (stereo not drawn) | 709 | -19.4% (inactive) | 4.4% (inactive) | 89 | -30.6% (inactive) | 101 | -0.508 (inactive) | -0.000226 (inactive) | 0.00584 (inactive) | 13.5% (inactive) | 12.8% (inactive)
5 | CCOC(=O)CSc1nc2ccccc2n2cnnc12 | 315 | -1.4% (inactive) | 13.5% (inactive) | 103 | -4% (inactive) | 113 | -0.327 (inactive) | -5.9e-05 (inactive) | 0.00582 (inactive) | 2.3% (inactive) | 8.27% (inactive)
6 | Cc1cc(C)nc(N2CCC(C(=O)NCc3cccc(C(F)(F)F)c3)CC2)n1 | 441 | 7.1% (inactive) | -55.6% (inactive) | 85.9 | 45.5% (inactive) | 85.1 | -0.227 (inactive) | -4.8e-06 (inactive) | 0.00567 (inactive) | 11.9% (inactive) | 14% (inactive)
7 | CCn1c(=N)n(CC(O)COc2cccc(C)c2)c2ccccc21 (stereo not drawn) | 289 | -4.7% (inactive) | -15.2% (inactive) | 94.9 | -9.5% (inactive) | 112 | -0.517 (inactive) | 4.3e-05 (inactive) | 0.00395 (inactive) | -0.649% (inactive) | -11.2% (inactive)
8 | CCN(CC)S(=O)(=O)N1CCC(C(=O)NCC2COc3ccccc3O2)CC1 (stereo not drawn) | 616 | 17% (inactive) | -12.4% (inactive) | 88.5 | -27.8% (inactive) | 115 | -0.494 (inactive) | 2.9e-05 (inactive) | 0.00755 (inactive) | -4.12% (inactive) | 1.83% (inactive)
9 | Cc1ncoc1C(=O)Nc1ccccc1C(N)=O | 408 | 3.5% (inactive) | 11.4% (inactive) | 102 | -2.5% (inactive) | 108 | -0.243 (inactive) | -1.8e-07 (inactive) | 0.00516 (inactive) | 1.59% (inactive) | -3.92% (inactive)
10 | Cc1cc(-c2ccccc2)c2c3c(cn2n1)c(=O)n(C)c(=O)n3C | 386 | 2% (inactive) | -0.2% (inactive) | 116 | -14.4% (inactive) | 86.7 | -0.59 (inactive) | -1.7e-06 (inactive) | 0.00111 (inactive) | 17.8% (inactive) | 27.8% (inactive)
11 | CCN1CCN(Cc2ccc(NC(=O)Nc3ccc(SC)cc3)cc2)CC1 | 268 | -1.7% (inactive) | 16.3% (inactive) | 97.3 | -52.1% (inactive) | 93.5 | -0.54 (inactive) | -3.4e-05 (inactive) | 0.00398 (inactive) | -29.9% (inactive) | -81.3% (inactive)
12 | CCC(=O)N1CCc2cc(S(=O)(=O)CCC(=O)Nc3nc(C)cs3)ccc21 | 606 | 5.7% (inactive) | 9.7% (inactive) | 95.8 | -144% (inactive) | 158 | -0.439 (inactive) | 7.6e-05 (inactive) | 0.00524 (inactive) | 19.2% (inactive) | 21.5% (inactive)
13 | O=C1CNCc2[nH]c3ccccc3c2N1c1ccccc1 | 377 | 3.9% (inactive) | 9.4% (inactive) | 104 | -124% (inactive) | 118 | -0.509 (inactive) | -3.5e-05 (inactive) | 0.00541 (inactive) | 17.2% (inactive) | 17.9% (inactive)
14 | COc1cc(C(=O)Nc2ccc3c(c2)C(=O)N(CCC(=O)O)C3=O)cc(OC)c1OC | 469 | 2% (inactive) | 4.8% (inactive) | 89.5 | -37.8% (inactive) | 87.3 | -0.488 (inactive) | -4.2e-05 (inactive) | 0.00491 (inactive) | 12.6% (inactive) | 18% (inactive)
15 | CC1(C)CC(=O)c2cnc(NC(=O)CSc3nc4ccccc4o3)nc2C1 | 257 | -5.5% (inactive) | -24.6% (inactive) | 87.1 | -79.9% (inactive) | 107 | -0.294 (inactive) | -1.5e-05 (inactive) | 0.00793 (inactive) | -3.99% (inactive) | 20% (inactive)
16 | COc1ccccc1NS(=O)(=O)c1ccc(NC(=O)c2nc3ncccn3n2)cc1 | 266 | 8.8% (inactive) | 8.5% (inactive) | 86.7 | -14% (inactive) | 93 | -0.571 (inactive) | -7.6e-05 (inactive) | 0.0057 (inactive) | 17.6% (inactive) | 13.9% (inactive)
17 | O=C(CNS(=O)(=O)c1ccc(Br)s1)N1CCCC1 | 367 | 3.7% (inactive) | -1% (inactive) | 93.3 | -164% (inactive) | 101 | -0.636 (inactive) | -9.6e-06 (inactive) | 0.00369 (inactive) | 21.1% (inactive) | 25.7% (inactive)
18 | Cc1cc(C)c(-c2cc(C(=O)Nc3c(C)n(C)n(-c4ccccc4)c3=O)[nH]n2)c(O)c1 | 434 | 1.8% (inactive) | -1.8% (inactive) | 111 | -51.7% (inactive) | 105 | -0.585 (inactive) | 3.8e-05 (inactive) | 0.00571 (inactive) | 8.55% (inactive) | 101% (active)
19 | CCOC(=O)C1CCN(C(=O)c2ccc(OC)cc2OC)CC1 | 676 | -5.3% (inactive) | 0.1% (inactive) | 97.6 | 43.5% (inactive) | 86.8 | -0.566 (inactive) | 5.6e-06 (inactive) | 0.00429 (inactive) | 20% (inactive) | 20.5% (inactive)
20 | O=C(c1ccc(Cl)cc1)N(Cc1cccs1)C1CCS(=O)(=O)C1 (stereo not drawn) | 376 | 0.4% (inactive) | -20.1% (inactive) | 110 | -33.8% (inactive) | 112 | -0.555 (inactive) | -9.2e-05 (inactive) | 0.00385 (inactive) | -5.62% (inactive) | -0.322% (inactive)
21 | N#Cc1cn(CC(=O)N2CCCC2)c2ccccc12 | 391 | 3% (inactive) | -10.4% (inactive) | 108 | -18.5% (inactive) | 95.9 | -0.562 (inactive) | -6.6e-05 (inactive) | 0.00355 (inactive) | 17.7% (inactive) | 22.5% (inactive)
22 | CC(C)(C)C(=O)N=C1SC2CS(=O)(=O)CC2N1c1ccc2c(c1)OCO2 (stereo not drawn) | 454 | 5.8% (inactive) | 2% (inactive) | 96.6 | 6.6% (inactive) | 132 | -0.546 (inactive) | -4.1e-05 (inactive) | 0.0052 (inactive) | -0.393% (inactive) | 7.75% (inactive)
23 | COc1ccccc1N1CCN(C(=O)c2ccc(CS(=O)(=O)c3ccccc3OC)o2)CC1 | 550 | -12.7% (inactive) | -6.3% (inactive) | 110 | -68.7% (inactive) | 113 | -0.478 (inactive) | 3.4e-05 (inactive) | 0.00677 (inactive) | 6.55% (inactive) | 15.7% (inactive)
24 | Cc1cc(NC(=O)c2ccccc2Oc2ccccc2)no1 | 708 | -0.2% (inactive) | 23.9% (inactive) | 102 | 23.9% (inactive) | 101 | -0.532 (inactive) | -6.9e-05 (inactive) | 0.00465 (inactive) | 12.4% (inactive) | 9.02% (inactive)
25 | COC(=O)CN(c1ccc2c(c1)OCO2)S(C)(=O)=O | 356 | -0.3% (inactive) | 17.1% (inactive) | 81.1 | 62.9% (inactive) | 49.1 | -0.482 (inactive) | -2.7e-06 (inactive) | 0.00639 (inactive) | 8.14% (inactive) | 8.67% (inactive)
26 | CCOc1ccc(C(CC(=O)O)NC(=O)c2ccco2)cc1OC (stereo not drawn) | 562 | 1.8% (inactive) | -9.7% (inactive) | 113 | 22.7% (inactive) | 106 | -0.35 (inactive) | -3.7e-05 (inactive) | 0.00565 (inactive) | 9.42% (inactive) | 29.4% (inactive)
27 | CCC(=O)N(Cc1cc2c(C)ccc(C)c2[nH]c1=O)C1CCCCC1 | 689 | -5.6% (inactive) | 1.1% (inactive) | 93.2 | -36.3% (inactive) | 100 | -0.474 (inactive) | -3.7e-05 (inactive) | 0.00636 (inactive) | 13.6% (inactive) | 25.2% (inactive)
28 | COc1cc(OC)cc(-c2nc3nc(C)c(CCC(=O)O)c(C)n3n2)c1 | 681 | -14.6% (inactive) | 0.2% (inactive) | 111 | 46.5% (inactive) | 97.4 | -0.522 (inactive) | -3.8e-05 (inactive) | 0.00535 (inactive) | 21.9% (inactive) | 28.4% (inactive)
